Screens: PubChem, Broad Institute
Sampled rows, rich in hits. Any-hit rate of the full collection: about 5.8%.
IDH1 R132H inh: inhibitors of IDH1 R132H reductase, primary screen, biochemical, plate reader, single point | Isocitrate dehydrogenase [NADP] cytoplasmic (Homo sapiens), O75874 | diaphorase/resazurin fluorescence, 60 min | inhibition, % at 10 µM | 0.18% of 70,000 active | AID 624101, 2012; in the data active means inhibition above about 34%; inconclusive means no clear call, values can overlap the other calls; inactive means below about 11%
Target sequence (O75874 whole entry R132H): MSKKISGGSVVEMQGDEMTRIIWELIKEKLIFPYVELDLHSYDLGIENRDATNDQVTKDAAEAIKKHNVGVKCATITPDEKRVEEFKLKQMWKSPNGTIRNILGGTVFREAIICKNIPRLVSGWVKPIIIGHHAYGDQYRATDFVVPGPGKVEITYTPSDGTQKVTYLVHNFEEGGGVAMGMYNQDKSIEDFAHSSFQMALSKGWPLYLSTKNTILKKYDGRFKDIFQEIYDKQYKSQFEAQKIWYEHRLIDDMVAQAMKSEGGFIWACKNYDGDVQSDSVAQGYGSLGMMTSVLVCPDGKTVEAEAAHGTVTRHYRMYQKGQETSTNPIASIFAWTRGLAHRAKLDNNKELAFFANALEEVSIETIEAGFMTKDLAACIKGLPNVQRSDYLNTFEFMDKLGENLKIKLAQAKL
T cruzi growth-1: T. cruzi intracellular proliferation inhibitors, primary screen, cell-based, beta-gal Tulahuen parasites, NIH3T3 host, luminescence; T. cruzi beta-gal in NIH3T3, GalScreen luminescence, 90 h; 5.9% of 77,000 active; AID 624255, 2012; inhibition, % at 8.34 µM;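 active means mean inhibition above about 93%, with at least 55% of replicates each passing it, limit read from the data, passing the limit was not always enough; inconclusive means only one of those two conditions holds; inactive means neither condition holds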
Pf Dd2 inh: P. falciparum Dd2 growth inhibitors, primary screen, SYBR Green fluorescence, single dose replicates. 72 h; stronger effect = lower value. activity change, % at 10 µM. 2.3% of 94,000 active. AID 1159554, 2015; in the data active means activity change below about -80%; inconclusive means no clear call, values can overlap the other calls
GASC1 inh: inhibitors of GASC-1 (KDM4C) histone demethylase, primary screen, biochemical, single concentration HTS. Lysine-specific demethylase 4C (Homo sapiens), Q9H3R0. GST-KDM4C 2-372, H3K9me3 peptide, LANCE TR-FRET. inhibition, % at 12.5 µM. 0.15% of 96,000 active. AID 720574, 2013;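 active means mean replicate inhibition above about 25%, with at least 55% of replicates also reaching it, limit read from the data, passing the limit was not always enough; inconclusive means only one of those two conditions met; inactive means neither condition met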
Target sequence (Q9H3R0 2-372 limits assumed): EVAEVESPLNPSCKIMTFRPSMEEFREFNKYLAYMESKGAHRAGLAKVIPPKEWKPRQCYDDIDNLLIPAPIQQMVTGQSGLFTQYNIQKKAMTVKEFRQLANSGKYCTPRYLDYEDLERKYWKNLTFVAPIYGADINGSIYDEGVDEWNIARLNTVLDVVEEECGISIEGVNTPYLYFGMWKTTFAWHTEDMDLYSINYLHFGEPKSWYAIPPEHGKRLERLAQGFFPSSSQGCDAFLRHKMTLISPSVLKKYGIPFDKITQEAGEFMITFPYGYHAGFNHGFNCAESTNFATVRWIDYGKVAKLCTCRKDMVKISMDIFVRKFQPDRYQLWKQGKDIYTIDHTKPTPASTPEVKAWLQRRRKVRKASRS
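System: N-terminal GST-fused human GASC-1 (KDM4C) fragment, residues 2-372 / Amount: 10 nM GST-KDM4C in enzyme reaction / Also added: H3K9me3 peptide with Fe(II)/2OG / Times: 30 min demethylation and 1 h detection at room temperature / Signal: LANCE TR-FRET / Read-out basis: Fall in 671/618 emission ratio as inhibition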
T cruzi growth-2: T. cruzi intracellular proliferation inhibitors, confirmation, cell-based, NIH3T3 host, beta-gal parasite, luminescence, cherry-pick; T. cruzi beta-gal in NIH3T3, GalScreen luminescence, 90 h; shares compounds with T cruzi growth-1; 72% of 5,600 active; inhibition, % at 8.35 µM;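 active means mean replicate inhibition above about 95% and at least 55% of replicates individually reaching it, limit read from the data; inconclusive means only one of the two criteria is met; inactive means neither criterion is met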
T cruzi growth-3: inhibitors of intracellular T. cruzi replication, confirmation, NIH3T3 host cells, beta-gal parasites, cherry-pick, set 2; 21% of 5,600 active; T. cruzi beta-gal in NIH3T3, GalScreen luminescence, 90 h; shares compounds with T cruzi growth-1; inhibition, % at 2.09 µM;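 active means mean inhibition above about 95%, with at least 55% of replicates also reaching it, limit read from the data; inconclusive means meets just one of the two conditions; inactive means meets neither condition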
NIH3T3 tox: cytotoxicity in mouse NIH/3T3 fibroblasts, confirmation, cytotoxicity control for T. cruzi proliferation inhibitor project, cell-based, cherry-pick, single point; shares compounds with T cruzi growth-1; NIH/3T3 viability, CellTiter-Glo ATP luminescence, 90 h; cytotoxicity (signal decrease), % at 8.35 µM; 14% of 5,600 active;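 active means mean signal decrease across replicates above about 35% based on untreated-well scatter, with enough replicates individually passing, limit read from the data; inconclusive means no rule stated though some were filed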
3T3 cytotox 2: NIH/3T3 fibroblast cytotoxicity, confirmation, cytotoxicity control, cell-based, cherry-pick, single point, set 2; shares compounds with T cruzi growth-1; NIH/3T3 viability, CellTiter-Glo ATP luminescence, 90 h; inhibition, % at 24.9 µM; 56% of 5,600 active; AID 651744, 2012;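 active means mean loss of cell viability signal at or above a set limit, and enough replicates individually reaching it; inconclusive means meets only the mean limit or only the replicate share; inactive means meets neither condition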
Large screens that a line does not name were inactive (follow-up assays come after a bar, where shown).

C[C@H](CO)N1C[C@H](C)[C@H](CN(C)C(=O)Nc2ccc(C(F)(F)F)cc2)Oc2ccc(NC(=O)C3CCCCC3)cc2C1=O	T cruzi growth-1 inconclusive | T cruzi growth-2 100.4 | T cruzi growth-3 inactive | NIH3T3 tox 43.8 | 3T3 cytotox 2 51.5
C[C@@H]1O[C@@H](OC[C@H]2O[C@@H](c3c(O)cc4oc(-c5ccc(O)c(O)c5)cc(=O)c4c3O)[C@H](O)[C@@H](O)[C@@H]2O)[C@H](O)[C@H](O)[C@H]1O	none (no result: T cruzi growth-1, Pf Dd2 inh, GASC1 inh)
COCC(=O)N1CCCCN2[C@@H](CO)[C@@H](c3ccc(C#Cc4ccc(OC)cc4)cc3)[C@@H]2C1	none (no result: IDH1 R132H inh)
COc1cc([N+](=O)[O-])ccc1NC(=O)CN(C)S(=O)(=O)c1ccccc1	none (no result: T cruzi growth-1, Pf Dd2 inh, GASC1 inh)
C[C@H]1CN([C@@H](C)CO)C(=O)c2cc(NC(=O)C3CC3)ccc2O[C@H]1CN(C)Cc1ccc(C(=O)Nc2ccccc2N)cc1	none (no result: T cruzi growth-1)
COc1ccc(C(=O)O)cc1S(=O)(=O)NCc1ccccc1	none (no result: T cruzi growth-1, Pf Dd2 inh, GASC1 inh)
C[C@H]1CN([C@@H](C)CO)C(=O)CCCn2nncc2CO[C@@H]1CN(C)Cc1ccc(C(=O)O)cc1	none (no result: T cruzi growth-1, Pf Dd2 inh)
CC(C)C#Cc1ccc([C@H]2[C@@H](CO)N3CCCCN(C(=O)NC(C)C)C[C@H]23)cc1	T cruzi growth-1 102 (no result: IDH1 R132H inh) | T cruzi growth-2 111 | T cruzi growth-3 inactive | NIH3T3 tox inactive | 3T3 cytotox 2 49
CCCC#Cc1ccc([C@H]2[C@H](C#N)N(C(=O)C3CC3)[C@H]2CO)cc1	T cruzi growth-1 105.7 (no result: IDH1 R132H inh) | T cruzi growth-2 107.0 | T cruzi growth-3 inactive | NIH3T3 tox inactive | 3T3 cytotox 2 32.0
C[C@H](CO)N1C[C@H](C)[C@@H](CN(C)Cc2ccccc2)Oc2cc(C#CC3CC3)ccc2S1(=O)=O	T cruzi growth-1 128 | T cruzi growth-2 97 | T cruzi growth-3 inactive | NIH3T3 tox inactive | 3T3 cytotox 2 105
O=C(CN1CCOCC1)N1CCCCN2[C@@H](CO)[C@H](c3ccc(C#Cc4ccccc4F)cc3)[C@@H]2C1	T cruzi growth-1 107 (no result: IDH1 R132H inh) | T cruzi growth-2 112 | T cruzi growth-3 inactive | NIH3T3 tox 42 | 3T3 cytotox 2 102
CN(C)C(=O)c1cccc(-c2ccc([C@@H]3[C@H](C#N)N(C(=O)C4CCC4)[C@H]3CO)cc2)c1	T cruzi growth-1 100 (no result: IDH1 R132H inh) | T cruzi growth-2 inactive | T cruzi growth-3 inactive | NIH3T3 tox inactive | 3T3 cytotox 2 inactive
Cc1cccc(-c2ccc([C@H]3[C@@H](CO)N4CCCCN(CCC(F)(F)F)C[C@@H]34)cc2)c1	T cruzi growth-1 inconclusive (no result: IDH1 R132H inh) | T cruzi growth-2 inactive | T cruzi growth-3 inactive | NIH3T3 tox 45 | 3T3 cytotox 2 105
COc1ccc(NC(=O)Nc2ccc3c(c2)C(=O)N([C@@H](C)CO)C[C@@H](C)[C@H](CN(C)Cc2ccc(Cl)c(Cl)c2)OCCCC[C@H](C)O3)cc1	T cruzi growth-1 97 | T cruzi growth-2 99 | T cruzi growth-3 103 | NIH3T3 tox inactive | 3T3 cytotox 2 inactive
C[C@H](CO)N1C[C@H](C)[C@@H](CN(C)Cc2cccnc2)Oc2cc(C#CCN(C)C)ccc2S1(=O)=O	T cruzi growth-1 104.2 | T cruzi growth-2 102.7 | T cruzi growth-3 103.5 | NIH3T3 tox inactive | 3T3 cytotox 2 inactive
Cc1c(Cl)cccc1N(CC(=O)Nc1ccc(I)cc1)S(C)(=O)=O	none (no result: T cruzi growth-1, Pf Dd2 inh, GASC1 inh)
COc1ccc2c3c([nH]c2c1)[C@@H](CO)N(Cc1ccccc1F)CC31CN(C(=O)C2CCOCC2)C1	none (no result: IDH1 R132H inh, T cruzi growth-1, GASC1 inh)
C[C@H]1CN([C@@H](C)CO)S(=O)(=O)c2ccc(-c3ccncc3)cc2O[C@@H]1CN(C)C(=O)c1cccc(F)c1	T cruzi growth-1 113.6 | T cruzi growth-2 inactive | T cruzi growth-3 inactive | NIH3T3 tox inactive | 3T3 cytotox 2 inconclusive
C[C@@H]1CN([C@@H](C)CO)S(=O)(=O)c2ccc(-c3cccnc3)cc2O[C@@H]1CN(C)C	T cruzi growth-1 inconclusive | T cruzi growth-2 97 | T cruzi growth-3 inactive | NIH3T3 tox inactive | 3T3 cytotox 2 inactive
O=C(CN1CCOCC1)N1CCCCN2[C@@H](CO)[C@@H](c3ccc(C#Cc4ccccc4F)cc3)[C@@H]2C1	T cruzi growth-1 107 (no result: IDH1 R132H inh) | T cruzi growth-2 98 | T cruzi growth-3 inactive | NIH3T3 tox inconclusive | 3T3 cytotox 2 100
CCOC(=O)CSc1ncnc2scc(-c3ccc(Cl)cc3)c12	none (no result: T cruzi growth-1, Pf Dd2 inh, GASC1 inh)
C[C@@H]1CCCCO[C@@H](CN(C)Cc2ccc(C(=O)O)cc2)[C@@H](C)CN([C@H](C)CO)C(=O)c2cc(NC(=O)C3CCCCC3)ccc2O1	none
COc1ccc2c3c([nH]c2c1)[C@@H](CO)N(C(=O)Nc1cccc(F)c1)CC31CN(S(=O)(=O)c2ccccc2)C1	none (no result: IDH1 R132H inh, T cruzi growth-1, GASC1 inh)
CCOC(=O)c1c(-c2ccccc2)csc1NC(=O)c1cccc(OC(C)=O)c1	none (no result: T cruzi growth-1, Pf Dd2 inh, GASC1 inh)
O=C(Nc1ccc(F)cc1)N1CCCCN2[C@H](C1)[C@@H](c1ccc(C#CC3CC3)cc1)[C@@H]2CO	T cruzi growth-1 98.8 (no result: IDH1 R132H inh) | T cruzi growth-2 101.2 | T cruzi growth-3 103.5 | NIH3T3 tox inactive | 3T3 cytotox 2 105.4
CCn1c(SCC(=O)Nc2ccc(Br)cc2Cl)nnc1-c1ccccc1	none (no result: T cruzi growth-1, Pf Dd2 inh, GASC1 inh)
C[C@H]1CN([C@@H](C)CO)S(=O)(=O)c2ccc(C#CC3CCCC3)cc2O[C@H]1CN(C)C(=O)c1cccc(F)c1	T cruzi growth-1 124 | T cruzi growth-2 inactive | T cruzi growth-3 inactive | NIH3T3 tox inactive | 3T3 cytotox 2 103
C/C=C/c1ccc2c(c1)O[C@H](CN(C)Cc1ccccc1F)[C@H](C)CN([C@H](C)CO)S2(=O)=O	T cruzi growth-1 109.5 | T cruzi growth-2 102.5 | T cruzi growth-3 inactive | NIH3T3 tox inactive | 3T3 cytotox 2 105.5
C[C@H](CO)N1C[C@H](C)[C@H](CN(C)Cc2ccc(C(=O)Nc3ccccc3N)cc2)Oc2ccc(NC(=O)Nc3ccccc3)cc2C1=O	none (no result: IDH1 R132H inh)
C[C@H](O)C#Cc1ccc([C@H]2[C@H]3CN(C(=O)c4cccc(F)c4)CCCCN3[C@H]2CO)cc1	T cruzi growth-1 102 (no result: IDH1 R132H inh) | T cruzi growth-2 inconclusive | T cruzi growth-3 inactive | NIH3T3 tox inactive | 3T3 cytotox 2 28
